# From ChEMBL document CHEMBL1152757, “Stereoselective synthesis and biological evaluation of syn-1-amino-3-[18F]fluorocyclobutyl-1-carboxylic acid as a potential positron emission tomography brain tumor imaging agent” (Bioorg Med Chem, 2009)
# How the values were obtained:
# Bone [1] = experiment: Biodistribution in bone of rat 9L cells implanted Fischer rat at 15 to 30 uCi, iv after 30 mins by gamma-counter; assay type: ADME, organism-based, Bone element; details: in vivo, 0.5 h
# In short: (§1)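 Male Fischer 344 rats (125-175 g) implanted intracranially by stereotactic injection of 5 × 10^4 9L gliosarcoma cells. Used 10-12 days after implantation. Tracer given into the tail vein at 15-30 µCi in 0.1-0.3 mL sterile saline. Groups of 4 were sacrificed at 15, 30, 60 and 120 min. Tissues were weighed and gamma-counted against dose standards, and counts decay-corrected to %ID/g (mean ± SD). One-way ANOVA.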
# Bone [2] = experiment: Biodistribution in bone of rat 9L cells implanted Fischer rat at 15 to 30 uCi, iv after 60 mins by gamma-counter; assay type: ADME, organism-based, Bone element; details: in vivo, 1 h; in short: as §1
# Bone [3] = experiment: Biodistribution in bone of rat 9L cells implanted Fischer rat at 15 to 30 uCi, iv after 120 mins by gamma-counter; assay type: ADME, organism-based, Bone element; details: in vivo, 2 h; in short: as §1
# [4] = Biodistribution in testis of rat 9L cells implanted Fischer rat at 15 to 30 uCi, iv after 15 mins by gamma-counter; assay type: ADME, organism-based; details: in vivo, 0.25 h; in short: as §1
# [5] = Biodistribution in testis of rat 9L cells implanted Fischer rat at 15 to 30 uCi, iv after 30 mins by gamma-counter; assay type: ADME, organism-based; details: in vivo, 0.5 h; in short: as §1
# [6] = Biodistribution in testis of rat 9L cells implanted Fischer rat at 15 to 30 uCi, iv after 60 mins by gamma-counter; assay type: ADME, organism-based; details: in vivo, 1 h; in short: as §1
# [7] = Biodistribution in testis of rat 9L cells implanted Fischer rat at 15 to 30 uCi, iv after 120 mins by gamma-counter; assay type: ADME, organism-based; details: in vivo, 2 h; in short: as §1
# [8] = Ratio of drug level from tumor to brain of rat 9L cells implanted Fischer rat at 15 to 30 uCi, iv after 15 mins by gamma-counter; assay type: ADME, organism-based; details: in vivo, 0.25 h
# In short: (§2)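 Male Fischer 344 rats (125-175 g) received intracranial implants of 9L cells (5 × 10^4 cells) and were used 10-12 days later. Tracer was given by tail vein at 15-30 µCi in 0.1-0.3 mL sterile saline. Groups of 4 were killed at each time point. Tissues were weighed and gamma counted against dose standards with decay correction, giving %ID/g (mean). The ratio is tumor %ID/g over normal brain %ID/g.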
# [9] = Ratio of drug level from tumor to brain of rat 9L cells implanted Fischer rat at 15 to 30 uCi, iv after 30 mins by gamma-counter; assay type: ADME, organism-based; details: in vivo, 0.5 h; in short: as §2
# [10] = Ratio of drug level from tumor to brain of rat 9L cells implanted Fischer rat at 15 to 30 uCi, iv after 60 mins by gamma-counter; assay type: ADME, organism-based; details: in vivo, 1 h; in short: as §2
# [11] = Ratio of drug level from tumor to brain of rat 9L cells implanted Fischer rat at 15 to 30 uCi, iv after 120 mins by gamma-counter; assay type: ADME, organism-based; details: in vivo, 2 h; in short: as §2
# 9L = experiment: Drug uptake in rat 9L cells assessed as intracellular accumulation after 30 mins measured per 5 x 10^5 cells by gamma-counter; assay type: ADME, cell-based; details: 0.5 h
# In short: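 9L cells were grown in DMEM with 10% FCS and penicillin/streptomycin, then trypsinized and washed twice in HBSS. About 5 × 10^5 cells received 5 µCi tracer in amino acid-free HBSS for 30 min at 37 °C, without or with 10 mM BCH (L-type inhibitor). Cells were centrifuged and rinsed twice with ice-cold HBSS, then gamma-counted with decay correction. Uptake expressed as % of standard per 5 × 10^5 cells. Triplicates, 1-way ANOVA.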
# Blood [12] = experiment: Biodistribution in blood of rat 9L cells implanted Fischer rat at 15 to 30 uCi, iv after 15 mins by gamma-counter; assay type: ADME, organism-based; details: in vivo, 0.25 h; in short: as §1
# Blood [13] = experiment: Biodistribution in blood of rat 9L cells implanted Fischer rat at 15 to 30 uCi, iv after 30 mins by gamma-counter; assay type: ADME, organism-based; details: in vivo, 0.5 h; in short: as §1
# Blood [14] = experiment: Biodistribution in blood of rat 9L cells implanted Fischer rat at 15 to 30 uCi, iv after 60 mins by gamma-counter; assay type: ADME, organism-based; details: in vivo, 1 h; in short: as §1
# Blood [15] = experiment: Biodistribution in blood of rat 9L cells implanted Fischer rat at 15 to 30 uCi, iv after 120 mins by gamma-counter; assay type: ADME, organism-based; details: in vivo, 2 h; in short: as §1
# Heart [16] = experiment: Biodistribution in heart of rat 9L cells implanted Fischer rat at 15 to 30 uCi, iv after 15 mins by gamma-counter; assay type: ADME, organism-based; details: in vivo, 0.25 h; in short: as §1
# Heart [17] = experiment: Biodistribution in heart of rat 9L cells implanted Fischer rat at 15 to 30 uCi, iv after 30 mins by gamma-counter; assay type: ADME, organism-based; details: in vivo, 0.5 h; in short: as §1
# Heart [18] = experiment: Biodistribution in heart of rat 9L cells implanted Fischer rat at 15 to 30 uCi, iv after 60 mins by gamma-counter; assay type: ADME, organism-based; details: in vivo, 1 h; in short: as §1
# Heart [19] = experiment: Biodistribution in heart of rat 9L cells implanted Fischer rat at 15 to 30 uCi, iv after 120 mins by gamma-counter; assay type: ADME, organism-based; details: in vivo, 2 h; in short: as §1
# Lung [20] = experiment: Biodistribution in lung of rat 9L cells implanted Fischer rat at 15 to 30 uCi, iv after 15 mins by gamma-counter; assay type: ADME, organism-based; details: in vivo, 0.25 h; in short: as §1
# Lung [21] = experiment: Biodistribution in lung of rat 9L cells implanted Fischer rat at 15 to 30 uCi, iv after 30 mins by gamma-counter; assay type: ADME, organism-based; details: in vivo, 0.5 h; in short: as §1
# Lung [22] = experiment: Biodistribution in lung of rat 9L cells implanted Fischer rat at 15 to 30 uCi, iv after 60 mins by gamma-counter; assay type: ADME, organism-based; details: in vivo, 1 h; in short: as §1
# Lung [23] = experiment: Biodistribution in lung of rat 9L cells implanted Fischer rat at 15 to 30 uCi, iv after 120 mins by gamma-counter; assay type: ADME, organism-based; details: in vivo, 2 h; in short: as §1
# Liver [24] = experiment: Biodistribution in liver of rat 9L cells implanted Fischer rat at 15 to 30 uCi, iv after 15 mins by gamma-counter; assay type: ADME, organism-based; details: in vivo, 0.25 h; in short: as §1
# Liver [25] = experiment: Biodistribution in liver of rat 9L cells implanted Fischer rat at 15 to 30 uCi, iv after 30 mins by gamma-counter; assay type: ADME, organism-based; details: in vivo, 0.5 h; in short: as §1
structure (smiles),measurement,setting,value
N[C@]1(C(=O)O)C[C@H]([18F])C1,Drug uptake,Bone [1],0.26 % ID/g
same,Drug uptake,Bone [2],0.28 % ID/g
same,Drug uptake,Bone [3],0.2 % ID/g
same,Drug uptake,[4],0.17 % ID/g
same,Drug uptake,[5],0.27 % ID/g
same,Drug uptake,[6],0.27 % ID/g
same,Drug uptake,[7],0.21 % ID/g
same,Ratio,[8],7.2
same,Ratio,[9],11.5
same,Ratio,[10],7.6
same,Ratio,[11],7.7
same,Drug uptake,9L,15.8 %ID
same,Drug uptake,Blood [12],0.36 % ID/g
same,Drug uptake,Blood [13],0.37 % ID/g
same,Drug uptake,Blood [14],0.32 % ID/g
same,Drug uptake,Blood [15],0.26 % ID/g
same,Drug uptake,Heart [16],0.43 % ID/g
same,Drug uptake,Heart [17],0.47 % ID/g
same,Drug uptake,Heart [18],0.38 % ID/g
same,Drug uptake,Heart [19],0.3 % ID/g
same,Drug uptake,Lung [20],0.4 % ID/g
same,Drug uptake,Lung [21],0.57 % ID/g
same,Drug uptake,Lung [22],0.42 % ID/g
same,Drug uptake,Lung [23],0.48 % ID/g
same,Drug uptake,Liver [24],0.73 % ID/g
same,Drug uptake,Liver [25],0.6 % ID/g
